Experimental data as given in publication PMC4076525 (The Journal of General Physiology, 2014).

Tests used:
[1] = Extent of FeEnt-induced quenching of FM fluorescence in live cells; format: cell-based, Escherichia coli; settings: 10 nM FeEnt, 2.5 × 10^7 cells/ml, FM-labeled mutants
Outline: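 Hosts were tonB+ ΔfepA or ΔtonB ΔfepA E. coli expressing plasmid-borne Cys-substituted FepA, grown in iron-deficient MOPS medium to late log. 10^10 cells were labeled with 5 µM fluorescein-5-maleimide in 50 mM Na2HPO4, 0.9% NaCl, pH 6.5, for 5 min at 37°C. Labeling was quenched with β-mercaptoethanol, and cells were resuspended in PBS with 0.4% glucose. FeEnt was added to 2.5 × 10^7 cells in 3 ml, stirred at 2°C, with emission read at 520 nm.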

[2] = 59FeEnt transport; format: cell-based, Escherichia coli; settings: for Vmax fold lower after fluoresceination: 59FeEnt uptake; for Transport rate relative to wild-type FepA: FM-modified, TonB-dependent uptake
Outline: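 Cultures were grown in LB with antibiotics, then in iron-deficient MOPS medium to 10^9 cells/ml. Cells were assayed before and after labeling with 5 µM fluorescein-5-maleimide (pH 6.5 phosphate/NaCl buffer, 5 min, 37°C, β-mercaptoethanol stop). Uptake was measured in MOPS medium with 0.4% glucose at 37°C in 10-ml volumes. KM and Vmax came from an enzyme-kinetics equation fit per sample.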

B1: S275C: E. coli FepA with Cys substitution at S275, surface loop 3 (protein, UniProt P05825 23-746, looked up, variant S275C)
Ferrienterobactin receptor: QEPTDTPVSHDDTIVVTAAEQNLQAPGVSTITADEIRKNPVARDVSKIIRTMPGVNLTGNSTSGQRGNNRQIDIRGMGPENTLILIDGKPVSSRNSVRQGWRGERDTRGDTSWVPPEMIERIEVLRGPAAARYGNGAAGGVVNIITKKGSGEWHGSWDAYFNAPEHKEEGATKRTNFSLTGPLGDEFSFRLYGNLDKTQADAWDINQGHQSARAGTYATTLPAGREGVINKDINGVVRWDFAPLQSLELEAGYSRQGNLYAGDTQNTNSDSYTRCKYGDETNRLYRQNYALTWNGGWDNGVTTSNWVQYEHTRNSRIPEGLAGGTEGKFNEKATQDFVDIDLDDVMLHSEVNLPIDFLVNQTLTLGTEWNQQRMKDLSSNTQALTGTNTGGAIDGVSTTDRSPYSKAEIFSLFAENNMELTDSTIVTPGLRFDHHSIVGNNWSPALNISQGLGDDFTLKMGIARAYKAPSLYQTNPNYILYSKGQGCYASAGGCYLQGNDDLKAETSINKEIGLEFKRDGWLAGVTWFRNDYRNKIEAGYVAVGQNAVGTDLYQWDNVPKAVVEGLEGSLNVPVSETVMWTNNITYMLKSENKTTGDRLSIIPEYTLNSTLSWQAREDLSMQTTFTWYGKQQPKKYNYKGQPAVGPETKEISPYSIVGLSATWDVTKNVSLTGGVDNLFDKRLWRAGNAQTTGDLAGANYIAGAGAYTYNEPGRTWYMSVNTHF
Question: Which “Quenching of FM emissions by FeEnt binding” value [1] does the source give for B1 here?
Answer: Its value is “unaffected by FeEnt”.

B2: T550C-FM: FepA T550C labeled with fluorescein-5-maleimide (FM) (conjugate, UniProt P05825 23-746, looked up, variant T550C)
Ferrienterobactin receptor: QEPTDTPVSHDDTIVVTAAEQNLQAPGVSTITADEIRKNPVARDVSKIIRTMPGVNLTGNSTSGQRGNNRQIDIRGMGPENTLILIDGKPVSSRNSVRQGWRGERDTRGDTSWVPPEMIERIEVLRGPAAARYGNGAAGGVVNIITKKGSGEWHGSWDAYFNAPEHKEEGATKRTNFSLTGPLGDEFSFRLYGNLDKTQADAWDINQGHQSARAGTYATTLPAGREGVINKDINGVVRWDFAPLQSLELEAGYSRQGNLYAGDTQNTNSDSYTRSKYGDETNRLYRQNYALTWNGGWDNGVTTSNWVQYEHTRNSRIPEGLAGGTEGKFNEKATQDFVDIDLDDVMLHSEVNLPIDFLVNQTLTLGTEWNQQRMKDLSSNTQALTGTNTGGAIDGVSTTDRSPYSKAEIFSLFAENNMELTDSTIVTPGLRFDHHSIVGNNWSPALNISQGLGDDFTLKMGIARAYKAPSLYQTNPNYILYSKGQGCYASAGGCYLQGNDDLKAETSINKEIGLEFKRDGWLAGVTWFRNDYRNKIEAGYVAVGQNAVGCDLYQWDNVPKAVVEGLEGSLNVPVSETVMWTNNITYMLKSENKTTGDRLSIIPEYTLNSTLSWQAREDLSMQTTFTWYGKQQPKKYNYKGQPAVGPETKEISPYSIVGLSATWDVTKNVSLTGGVDNLFDKRLWRAGNAQTTGDLAGANYIAGAGAYTYNEPGRTWYMSVNTHF
modifications: fluorescein-5-maleimide label
Question: For B2, which “Vmax fold lower after fluoresceination” value [2] is on record?
Answer: Its value is 3–10 fold.

B3: A383C-FM: FepA A383C labeled with fluorescein-5-maleimide (FM) (conjugate, UniProt P05825 23-746, looked up, variant A383C)
Ferrienterobactin receptor: QEPTDTPVSHDDTIVVTAAEQNLQAPGVSTITADEIRKNPVARDVSKIIRTMPGVNLTGNSTSGQRGNNRQIDIRGMGPENTLILIDGKPVSSRNSVRQGWRGERDTRGDTSWVPPEMIERIEVLRGPAAARYGNGAAGGVVNIITKKGSGEWHGSWDAYFNAPEHKEEGATKRTNFSLTGPLGDEFSFRLYGNLDKTQADAWDINQGHQSARAGTYATTLPAGREGVINKDINGVVRWDFAPLQSLELEAGYSRQGNLYAGDTQNTNSDSYTRSKYGDETNRLYRQNYALTWNGGWDNGVTTSNWVQYEHTRNSRIPEGLAGGTEGKFNEKATQDFVDIDLDDVMLHSEVNLPIDFLVNQTLTLGTEWNQQRMKDLSSNTQCLTGTNTGGAIDGVSTTDRSPYSKAEIFSLFAENNMELTDSTIVTPGLRFDHHSIVGNNWSPALNISQGLGDDFTLKMGIARAYKAPSLYQTNPNYILYSKGQGCYASAGGCYLQGNDDLKAETSINKEIGLEFKRDGWLAGVTWFRNDYRNKIEAGYVAVGQNAVGTDLYQWDNVPKAVVEGLEGSLNVPVSETVMWTNNITYMLKSENKTTGDRLSIIPEYTLNSTLSWQAREDLSMQTTFTWYGKQQPKKYNYKGQPAVGPETKEISPYSIVGLSATWDVTKNVSLTGGVDNLFDKRLWRAGNAQTTGDLAGANYIAGAGAYTYNEPGRTWYMSVNTHF
modifications: fluorescein-5-maleimide label
Question: Which “Vmax fold lower after fluoresceination” value [2] does the source give for B3 here?
Answer: The value was 3–10 fold.

B4: fepA+: wild-type E. coli FepA, outer membrane ferric enterobactin transporter, expressed from pHSG575 plasmid (protein, UniProt P05825 23-746, looked up)
Ferrienterobactin receptor: QEPTDTPVSHDDTIVVTAAEQNLQAPGVSTITADEIRKNPVARDVSKIIRTMPGVNLTGNSTSGQRGNNRQIDIRGMGPENTLILIDGKPVSSRNSVRQGWRGERDTRGDTSWVPPEMIERIEVLRGPAAARYGNGAAGGVVNIITKKGSGEWHGSWDAYFNAPEHKEEGATKRTNFSLTGPLGDEFSFRLYGNLDKTQADAWDINQGHQSARAGTYATTLPAGREGVINKDINGVVRWDFAPLQSLELEAGYSRQGNLYAGDTQNTNSDSYTRSKYGDETNRLYRQNYALTWNGGWDNGVTTSNWVQYEHTRNSRIPEGLAGGTEGKFNEKATQDFVDIDLDDVMLHSEVNLPIDFLVNQTLTLGTEWNQQRMKDLSSNTQALTGTNTGGAIDGVSTTDRSPYSKAEIFSLFAENNMELTDSTIVTPGLRFDHHSIVGNNWSPALNISQGLGDDFTLKMGIARAYKAPSLYQTNPNYILYSKGQGCYASAGGCYLQGNDDLKAETSINKEIGLEFKRDGWLAGVTWFRNDYRNKIEAGYVAVGQNAVGTDLYQWDNVPKAVVEGLEGSLNVPVSETVMWTNNITYMLKSENKTTGDRLSIIPEYTLNSTLSWQAREDLSMQTTFTWYGKQQPKKYNYKGQPAVGPETKEISPYSIVGLSATWDVTKNVSLTGGVDNLFDKRLWRAGNAQTTGDLAGANYIAGAGAYTYNEPGRTWYMSVNTHF
Question: Which “Transport <FM Vmax” value ([2]; 59FeEnt, 37°C, before modification with FM, listed as wild-type FepA) does the source give for B4 here?
Answer: The value was ~100 pMol/min/10^9 cells.

B5: A322C (protein, UniProt P05825 23-746, looked up, variant A322C)
Ferrienterobactin receptor: QEPTDTPVSHDDTIVVTAAEQNLQAPGVSTITADEIRKNPVARDVSKIIRTMPGVNLTGNSTSGQRGNNRQIDIRGMGPENTLILIDGKPVSSRNSVRQGWRGERDTRGDTSWVPPEMIERIEVLRGPAAARYGNGAAGGVVNIITKKGSGEWHGSWDAYFNAPEHKEEGATKRTNFSLTGPLGDEFSFRLYGNLDKTQADAWDINQGHQSARAGTYATTLPAGREGVINKDINGVVRWDFAPLQSLELEAGYSRQGNLYAGDTQNTNSDSYTRSKYGDETNRLYRQNYALTWNGGWDNGVTTSNWVQYEHTRNSRIPEGLCGGTEGKFNEKATQDFVDIDLDDVMLHSEVNLPIDFLVNQTLTLGTEWNQQRMKDLSSNTQALTGTNTGGAIDGVSTTDRSPYSKAEIFSLFAENNMELTDSTIVTPGLRFDHHSIVGNNWSPALNISQGLGDDFTLKMGIARAYKAPSLYQTNPNYILYSKGQGCYASAGGCYLQGNDDLKAETSINKEIGLEFKRDGWLAGVTWFRNDYRNKIEAGYVAVGQNAVGTDLYQWDNVPKAVVEGLEGSLNVPVSETVMWTNNITYMLKSENKTTGDRLSIIPEYTLNSTLSWQAREDLSMQTTFTWYGKQQPKKYNYKGQPAVGPETKEISPYSIVGLSATWDVTKNVSLTGGVDNLFDKRLWRAGNAQTTGDLAGANYIAGAGAYTYNEPGRTWYMSVNTHF
Question: Which “59FeEnt transport rate compared with wild-type FepA” value ([2]; before fluoresceination) does the source give for B5 here?
Answer: Its value is “about half that rate”.

B6: S271C-FM (conjugate, UniProt P05825 23-746, looked up, variant S271C)
Ferrienterobactin receptor: QEPTDTPVSHDDTIVVTAAEQNLQAPGVSTITADEIRKNPVARDVSKIIRTMPGVNLTGNSTSGQRGNNRQIDIRGMGPENTLILIDGKPVSSRNSVRQGWRGERDTRGDTSWVPPEMIERIEVLRGPAAARYGNGAAGGVVNIITKKGSGEWHGSWDAYFNAPEHKEEGATKRTNFSLTGPLGDEFSFRLYGNLDKTQADAWDINQGHQSARAGTYATTLPAGREGVINKDINGVVRWDFAPLQSLELEAGYSRQGNLYAGDTQNTNSDCYTRSKYGDETNRLYRQNYALTWNGGWDNGVTTSNWVQYEHTRNSRIPEGLAGGTEGKFNEKATQDFVDIDLDDVMLHSEVNLPIDFLVNQTLTLGTEWNQQRMKDLSSNTQALTGTNTGGAIDGVSTTDRSPYSKAEIFSLFAENNMELTDSTIVTPGLRFDHHSIVGNNWSPALNISQGLGDDFTLKMGIARAYKAPSLYQTNPNYILYSKGQGCYASAGGCYLQGNDDLKAETSINKEIGLEFKRDGWLAGVTWFRNDYRNKIEAGYVAVGQNAVGTDLYQWDNVPKAVVEGLEGSLNVPVSETVMWTNNITYMLKSENKTTGDRLSIIPEYTLNSTLSWQAREDLSMQTTFTWYGKQQPKKYNYKGQPAVGPETKEISPYSIVGLSATWDVTKNVSLTGGVDNLFDKRLWRAGNAQTTGDLAGANYIAGAGAYTYNEPGRTWYMSVNTHF
modifications: fluorescein-5-maleimide label
Question: Which “Transport rate relative to wild-type FepA” value [2] does the source give for B6 here?
Answer: Its value is 65%.

B7: A698C-FM: FepA A698C labeled with fluorescein-5-maleimide (FM) (conjugate, UniProt P05825 23-746, looked up, variant A698C)
Ferrienterobactin receptor: QEPTDTPVSHDDTIVVTAAEQNLQAPGVSTITADEIRKNPVARDVSKIIRTMPGVNLTGNSTSGQRGNNRQIDIRGMGPENTLILIDGKPVSSRNSVRQGWRGERDTRGDTSWVPPEMIERIEVLRGPAAARYGNGAAGGVVNIITKKGSGEWHGSWDAYFNAPEHKEEGATKRTNFSLTGPLGDEFSFRLYGNLDKTQADAWDINQGHQSARAGTYATTLPAGREGVINKDINGVVRWDFAPLQSLELEAGYSRQGNLYAGDTQNTNSDSYTRSKYGDETNRLYRQNYALTWNGGWDNGVTTSNWVQYEHTRNSRIPEGLAGGTEGKFNEKATQDFVDIDLDDVMLHSEVNLPIDFLVNQTLTLGTEWNQQRMKDLSSNTQALTGTNTGGAIDGVSTTDRSPYSKAEIFSLFAENNMELTDSTIVTPGLRFDHHSIVGNNWSPALNISQGLGDDFTLKMGIARAYKAPSLYQTNPNYILYSKGQGCYASAGGCYLQGNDDLKAETSINKEIGLEFKRDGWLAGVTWFRNDYRNKIEAGYVAVGQNAVGTDLYQWDNVPKAVVEGLEGSLNVPVSETVMWTNNITYMLKSENKTTGDRLSIIPEYTLNSTLSWQAREDLSMQTTFTWYGKQQPKKYNYKGQPAVGPETKEISPYSIVGLSATWDVTKNVSLTGGVDNLFDKRLWRAGNAQTTGDLAGCNYIAGAGAYTYNEPGRTWYMSVNTHF
modifications: fluorescein-5-maleimide label
Question: For B7, which “Transport rate relative to wild-type FepA” value [2] is on record?
Answer: The value was 90%.
